Experimental data from different studies.
Lines come from different studies, so protocols differ.
RET: Proto-oncogene tyrosine-protein kinase receptor Ret (RET, Homo sapiens, UniProt P07949)
CIT: Citron Rho-interacting kinase (CIT, Homo sapiens, UniProt O14578)
ASH1L: Histone-lysine N-methyltransferase ASH1L (ASH1L, Homo sapiens, UniProt Q9NR48)

Compound | target | read-out | action | method | concentration | quantity | result
Cc1nn(CC(F)(F)F)cc1Nc1ncc(Br)c(NCc2ccc(S(N)(=O)=O)cc2)n1 | MAP/microtubule affinity-regulating kinase 4 (MARK4, Homo sapiens, UniProt Q96L34) | enzyme activity | inhibitor | radiometric | 1 µM | remaining activity | 79%
CC(C)[C@@H]1NC(=O)[C@@H]2CCCN2C(=O)[C@H](Cc2ccccc2)NC(=O)CSC[C@@H](C(=O)N[C@@H](Cc2ccc(O)cc2)C(N)=O)NC(=O)[C@H](Cc2c[nH]c3ccccc23)NC(=O)[C@H](CCCCN)NC(=O)[C@H](Cc2ccccc2)N(C)C(=O)[C@H](Cc2ccccc2)NC1=O | Stimulator of interferon genes protein (STING1, Homo sapiens, UniProt Q86WV6, H232R) | thermal stability | – | DSF | 50 µM | ΔTm | 5.21 °C
C=C(F)[C@@](N)(CCCCN)C(=O)O | Lysine decarboxylase (Hafnia alvei, UniProt P05033) | enzyme activity | inhibitor | absorbance | – | KI (inactivation) | 470 µM
O=C(NCc1cccnc1-n1cnc2ccccc21)c1ccc2[nH]c(=O)[nH]c2c1 | RET | enzyme activity | inhibitor | radiometric | 10 µM | remaining activity | 90.8%
Cc1ccc(C(=O)Nc2ccc(CN3CCN(C)CC3)c(C(F)(F)F)c2)cc1C#Cc1cnc2cccnn12 | CIT | enzyme activity | inhibitor | – | 23.5 nM | remaining activity | 64%
N#Cc1ccc(/C=C/CN(CC[C@H](N)C(=O)O)C[C@H]2O[C@@H](n3cnc4c(N)ncnc43)[C@H](O)[C@@H]2O)cc1 | Phenylethanolamine N-methyltransferase (PNMT, Homo sapiens, UniProt P11086) | enzyme activity | inhibitor | – | 1 µM | activity vs control | 96%
CCCOc1ccc(OC)c(F)c1C(=O)c1ccc(C(=O)N[C@@H]2CNC[C@H]2NC(=O)c2ccc3[nH]ncc3c2)cc1 | RET | enzyme activity | inhibitor | – | 0.75 µM | remaining activity | 41%
O=C(CCCCCCCCc1ccc(O)c(O)c1)c1c(O)cccc1O | Bifunctional epoxide hydrolase 2 (EPHX2, Homo sapiens, UniProt P34913) | enzyme activity | inhibitor | fluorescence | 100 µM | inhibition | 90.9%
COc1ccc(OC)c(NC(=O)Nc2cc(OC)c3nc(NC(=O)c4ccccc4)sc3c2)c1 | RET | enzyme activity | inhibitor | radiometric | 10 µM | remaining activity | 94.4%
Nc1ncnc2occ(-c3ccc(NC(=O)Nc4cc(C(F)(F)F)ccc4F)cc3)c12 | CIT | cell-free assay | inhibitor | – | 20 µM | remaining signal | 1.3%
COc1cc2ncnc(Nc3ccc(Oc4ccccc4)cc3C)c2cc1OC | Tyrosine-protein kinase JAK2, JH1 (JAK2, Homo sapiens, UniProt O60674) | enzyme activity | inhibitor | – | 1 µM | inhibition | -6%
Cn1cncc1C1=CN(c2ncnc3[nH]cnc23)CCS1 | Serine/threonine-protein kinase LATS2 (LATS2, Homo sapiens, UniProt Q9NRM7) | enzyme activity | inhibitor | radiometric | 2 µM | inhibition | 92.9%
COc1ccccc1NC(=O)Nc1ccc2nc(NC(=O)c3ccccc3)sc2c1 | RET | enzyme activity | inhibitor | radiometric | 0.1 µM | remaining activity | 113%
CC(=O)C(Cl)C(C)=O | Nitric oxide synthase, inducible (Nos2, Mus musculus, UniProt P29477) | enzyme activity | inhibitor | – | 1 mM | inhibition | > 40%
COc1cc(NC(=O)Nc2ccc(C)c(F)c2)cc2sc(NC(=O)c3ccccc3)nc12 | RET | enzyme activity | inhibitor | radiometric | 0.1 µM | remaining activity | 107%
Oc1ccc(-c2nc(-c3ccncc3)c(-c3ccc(F)cc3)[nH]2)cc1 | ASH1L | thermal stability | – | DSF | 10 µM | ΔTm | 0.27 °C
COCC(=O)Nc1cc(C(=O)N(C)CCc2c(C)n[nH]c2C)c2c(c1)ncn2Cc1ccc(F)cc1 | RET | enzyme activity | inhibitor | radiometric | 10 µM | remaining activity | 117%
Cc1cnc(Nc2ccc(OCCN3CCCC3)cc2)nc1Nc1cccc(S(=O)(=O)NC(C)(C)C)c1 | ASH1L | thermal stability | – | DSF | 10 µM | ΔTm | 0.24 °C
CCn1cc(C(=O)Nc2cccc(O)c2)c(=O)c2cc(F)c(N3CCN(C(C)=O)CC3)cc21 | RET | enzyme activity | inhibitor | radiometric | 0.1 µM | remaining activity | 90.9%
Cc1nn(C)c2ncc(C(=O)NC(=O)Nc3ccc(F)c(C(F)(F)F)c3)cc12 | C-C chemokine receptor type 4 (CCR4, Homo sapiens, UniProt P51679) | ligand displacement | – | radioligand | 10 µM | inhibition | < 10%
